Measured values from PubChem BioAssay.
Activity calls are given as the source filed them.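 The calls were made as follows, unless noted: active = viability at or under a set limit in both replicates, limit being median viability minus 3 SD (cut at about 48% in these data, passing the limit was not always enough); inconclusive = at or under the limit in just one replicate; inactive = at or above the limit in both replicates.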

What was measured:
[1] = reducers of endogenous Her2 protein level, primary screen, SKBR3 breast tumor cells, AlphaScreen, ATP viability (AID 461;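 active = Her2 level under about 52% in both replicate screens, with viability over 70% of control, limit read from the data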;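 as to Her2 level: lower value means less Her2 protein in the cells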;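 as to viability: percent of carrier control wells set as 100% viability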); settings: 18-24 h, measured here: SKBR3 viability, ATP luminescence, at 10 µM
[2] = biological target: Receptor tyrosine-protein kinase erbB-2 (Homo sapiens) (UniProt P04626); experiment: as above; settings: 18-24 h, at 10 µM, stronger effect = lower value
[3] = SK-BR-3 cell growth inhibitors, pilot screen, 24 h, human (AID 572;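 active = viability at or below 10% of carrier control in both of two separate runs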;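 also: compound exposure lasted between 18 and 24 h rather than exactly 24 h; 100% = carrier-treated control wells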); settings: SK-BR-3 viability, CellTiter-Glo luminescence, at 10 µM, stronger effect = lower value
[4] = HUVEC growth inhibition – cell-based, human, primary screen (AID 575;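 active = viability at or below 30% in both replicate assays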;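 also: 100% = median of untreated cell wells with 0.1% DMSO on each plate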); settings: HUVEC proliferation, CellTiter-Glo luminescence, 72 h; at 10 µM; stronger effect = lower value
Outline: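 Test system – primary HUVEC, no more than 12 passages · Dosing – one dose, 10 µM final, 0.1% DMSO · Times – 72 h treatment at 37 °C · Measured by – ATP-based CellTiter-Glo luminescent read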

[5] = growth inhibitors of H69AR lung tumor, primary screen, human, duplicate replicates (AID 580); settings: H69AR lung tumor cells viability, ATP luminescence, 72 h; at 10 µM; stronger effect = lower value;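 also: 100% = mean luminescence of untreated wells and 0% = no signal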
[6] = reversal of MRP1-mediated doxorubicin resistance, pilot screen, H69AR cells, doxorubicin co-treatment (AID 601;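 active = viability loss from added drug above about 55%, and viability with drug at most 40%, in both replicates, limit read from the data, passing the limit was not always enough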); settings: CellTiter-Glo, 72 h, at 10 µM; for differential viability (reversal): stronger effect = higher value
[7] = 384-well plate pilot, post-Golgi transport modulator project, inhibition of yeast transport mutant growth (AID 636; in the data active = inhibition above about 31%); settings: absorbance 615 nm, about 18 h, stronger effect = higher value
[8] = growth suppression of yeast trafficking mutant, preliminary HTS, modulators of trafficking downstream of Golgi apparatus project, 1536-format plate, OD 615 nm (AID 637; in the data active = inhibition above about 30%); settings: yeast transport mutant growth, absorbance 615 nm, 18 h; stronger effect = higher value
[9] = H69AR cells + 2 uM doxorubicin, measured here: viability with 2 uM doxorubicin, stronger effect = lower value
[10] = H69AR cells, compound alone cytotoxicity

Receptor tyrosine-protein kinase erbB-2 (Homo sapiens), sequence (P04626 whole entry, looked up): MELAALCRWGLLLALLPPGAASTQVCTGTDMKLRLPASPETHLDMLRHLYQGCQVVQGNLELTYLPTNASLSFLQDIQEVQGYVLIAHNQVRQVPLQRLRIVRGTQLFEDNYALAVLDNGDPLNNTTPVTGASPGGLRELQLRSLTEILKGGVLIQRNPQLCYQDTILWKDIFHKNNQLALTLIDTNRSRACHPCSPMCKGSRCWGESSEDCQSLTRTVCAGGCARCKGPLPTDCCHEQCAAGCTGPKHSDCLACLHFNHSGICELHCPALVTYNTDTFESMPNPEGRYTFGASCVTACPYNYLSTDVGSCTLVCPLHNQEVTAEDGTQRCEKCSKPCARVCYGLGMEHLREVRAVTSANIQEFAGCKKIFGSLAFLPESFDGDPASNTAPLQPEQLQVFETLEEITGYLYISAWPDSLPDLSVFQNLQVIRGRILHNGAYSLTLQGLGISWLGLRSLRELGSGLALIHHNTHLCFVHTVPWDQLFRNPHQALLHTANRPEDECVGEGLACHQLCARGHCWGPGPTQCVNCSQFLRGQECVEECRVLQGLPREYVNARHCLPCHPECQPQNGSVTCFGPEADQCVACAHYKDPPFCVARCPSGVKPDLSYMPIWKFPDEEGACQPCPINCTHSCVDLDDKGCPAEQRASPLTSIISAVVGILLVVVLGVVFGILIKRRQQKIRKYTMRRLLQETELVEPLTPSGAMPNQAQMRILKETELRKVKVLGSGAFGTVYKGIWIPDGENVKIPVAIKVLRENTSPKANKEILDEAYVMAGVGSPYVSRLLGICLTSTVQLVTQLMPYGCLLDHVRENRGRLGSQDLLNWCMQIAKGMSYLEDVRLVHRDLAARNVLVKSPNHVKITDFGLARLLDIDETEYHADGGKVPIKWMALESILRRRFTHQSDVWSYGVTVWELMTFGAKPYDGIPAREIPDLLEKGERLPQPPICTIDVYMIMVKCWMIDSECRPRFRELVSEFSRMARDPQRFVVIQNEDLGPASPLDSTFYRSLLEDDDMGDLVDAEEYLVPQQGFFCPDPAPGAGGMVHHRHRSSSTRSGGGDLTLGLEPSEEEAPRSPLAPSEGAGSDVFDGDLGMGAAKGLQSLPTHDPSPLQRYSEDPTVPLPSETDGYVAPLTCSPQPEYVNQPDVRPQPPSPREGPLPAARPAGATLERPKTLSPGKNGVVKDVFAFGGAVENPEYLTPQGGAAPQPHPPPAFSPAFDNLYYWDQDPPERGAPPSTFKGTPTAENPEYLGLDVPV

SMILES | viability [1] [%] | Her2 level [2] | viability [3] | viability [4] | viability [5] | differential viability (reversal) ([6]; H69AR cells + 2 uM doxorubicin) | viability [6, 9] [%] | viability [6, 10] [%] | inhibition [7] | inhibition [8]
CCOC(=O)CNS(=O)(=O)c1c(C)noc1C | 110 | 104% (inactive) | 110% (inactive) | 70.6% (inactive) | 107% (inactive) | 20.6% (inactive) | 86.2 | 107 | -4.47% (inactive) | 2.73% (inactive)
Cc1c(C(=O)OCC(C)C)[nH]c2c1C(=O)CC(c1ccco1)C2 (stereo not given) | 80.5 | 58% (inactive) | 80.5% (inactive) | 18.5% (active) | 24.1% (active) | -22.6% (inactive) | 46.6 | 24.1 | -1.2% (inactive) | -3.28% (inactive)
O=C(NCc1ccccn1)c1cccs1 | 97 | 80.5% (inactive) | 97% (inactive) | 92.4% (inactive) | 105% (inactive) | 11.9% (inactive) | 92.8 | 105 | -7.43% (inactive) | 4.1% (inactive)
Fc1cc(F)c(F)c(SCCc2ccncc2)c1F | 97 | 81.5% (inactive) | 97% (inactive) | 93.8% (inactive) | 85.3% (inactive) | 5% (inactive) | 80.3 | 85.3 | 0.67% (inactive) | 1.45% (inactive)
O=C(O)c1ccc(COc2c(F)c(F)cc(F)c2F)cc1 | 114 | 93.5% (inactive) | 114% (inactive) | 101% (inactive) | 103% (inactive) | 0.99% (inactive) | 102 | 103 | -5.73% (inactive) | -0.79% (inactive)
CCn1c(SCC(=O)N2CCCc3ccccc32)nnc1-c1cccs1 | 85.5 | 72.5% (inactive) | 85.5% (inactive) | 83.3% (inactive) | 87.5% (inactive) | 5.33% (inactive) | 82.2 | 87.5 | -5.87% (inactive) | 0.16% (inactive)
Cc1cc(C)c2c(n1)nn1c(N3CCN(c4cccc(Cl)c4)CC3)cc(C)nc21 | 98.5 | 83.5% (inactive) | 98.5% (inactive) | 61.8% (inactive) | 23.1% (active) | 6.38% (inactive) | 16.7 | 23.1 | -5.68% (inactive) | 3.65% (inactive)
CCOC(=O)C1CCN(C(=O)CSc2n[nH]c(=O)[nH]c2=O)CC1 | 109 | 90% (inactive) | 109% (inactive) | 94.6% (inactive) | 102% (inactive) | 5.61% (inactive) | 96.7 | 102 | -8.51% (inactive) | 3.67% (inactive)
COC(=O)CSc1nc2ncc(Cl)cc2[nH]1 | 101 | 92.5% (inactive) | 101% (inactive) | 89.3% (inactive) | 89.8% (inactive) | 1.08% (inactive) | 88.7 | 89.8 | -5.06% (inactive) | 1.15% (inactive)
Cc1ccc(/C(O)=C2\C(=O)C(=O)N(CCCN(C)C)C2c2ccccn2)cc1 (stereo not given) | 101 | 93% (inactive) | 101% (inactive) | 118% (inactive) | 104% (inactive) | -4.14% (inactive) | 108 | 104 | -1.84% (inactive) | 4.43% (inactive)
CCCCCOC(=O)C1=C(C)N(C)C(=O)NC1c1cc(Br)c(O)c(OC)c1 (stereo not given) | 114 | 106% (inactive) | 114% (inactive) | 72.7% (inactive) | 83.2% (inactive) | -3.32% (inactive) | 86.5 | 83.2 | -7.14% (inactive) | -7.62% (inactive)
CC(C)(CO)NC(=O)CCCOc1ccc(Cl)cc1Cl | 97 | 104% (inactive) | 97% (inactive) | 84.5% (inactive) | 98.1% (inactive) | 19% (inactive) | 79.2 | 98.1 | -0.26% (inactive) | 0.17% (inactive)
CCOc1cc(C(=O)N2CCN=C2SC)cc(OCC)c1OCC | 91.5 | 83% (inactive) | 91.5% (inactive) | 87.4% (inactive) | 105% (inactive) | 10.1% (inactive) | 95.2 | 105 | -4.73% (inactive) | 9.05% (inactive)
CC(C)CC(c1nnnn1C1CCCC1)N1CCN(c2ccccc2F)CC1 (stereo not given) | 92.5 | 94% (inactive) | 92.5% (inactive) | 103% (inactive) | 84.2% (inactive) | -7.72% (inactive) | 91.9 | 84.2 | -6.32% (inactive) | 10.7% (inactive)
COc1ccc(CNC(=O)CCc2nc(-c3ccccc3F)no2)c(OC)c1 | 80 | 95% (inactive) | 80% (inactive) | 90% (inactive) | 95.9% (inactive) | 3.65% (inactive) | 92.2 | 95.9 | -4.08% (inactive) | -0.17% (inactive)
Cc1cc(C)c2c(n1)sc1c(N3CCOCC3)ncnc12 | 91 | 90% (inactive) | 91% (inactive) | 25.4% (active) | 76.6% (inactive) | 0.885% (inactive) | 75.7 | 76.6 | -6.35% (inactive) | 0.67% (inactive)
